In ChEMBL document CHEMBL6134776, “New anti-ovarian cancer quinolone derivatives acting by modulating microRNA processing machinery” (RSC Med Chem, 2025):
Active and inactive are the calls of the source. The rule behind the calls is not given here.

Legend:
SK-OV-3 [1] = assay: Antiproliferative activity against human SK-OV-3 cells assessed as growth inhibition measured after 72 hrs; format: functional
Procedure, shortened: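 100 000 SKOV-3 or Wi-38 cells per 35 mm dish, allowed to adhere, then given compound at scalar concentrations. First pass ran up to 200 μM (SKOV-3) or 250 μM (Wi-38), then a narrowed range. Cells counted after 72 h and GI50/CC50 taken by linear regression with 95% CI. Three experiments in triplicate, three counts per sample.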

HCCLM3 [2] = assay: Antiproliferative activity against wild type human HCCLM3 cells assessed as growth inhibition at 30 uM measured after 48 hrs by CCK-8 method relative to control; format: functional, cell-based
Procedure, shortened: (§1)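 HCCLM3 and SK-Hep-1 cells, TRBP wild-type and knockout, seeded at 10 000 cells/well and left to adhere overnight. Treated 48 h alongside a 0.1% DMSO negative control and a 125 μM enoxacin positive control. Viability read with 10% CCK-8 in DMEM, 30 min at 37 °C, at 450 nm.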

HEK-293T = assay: Induction of RNAi enhancing activity in HEK293T cells transfected with shGAPDH assessed as decrease in amount of GAPDH mRNA at 50 uM incubated for 48 hrs by qRT-PCR; format: functional, cell-based; conditions: Homo sapiens
Procedure, shortened: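 HEK-293T stably expressing shGAPDH or scrambled shRNA (lentiviral transduction, puromycin 3 μg mL−1 selection) treated 48 h at 50 μM. GAPDH mRNA measured by qRT-PCR against ATP5O, relative to sh-Scr/DMSO set to 1. At least three independent experiments.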

[3] = biological target: T1, DNA topoisomerase 1 (Homo sapiens) (UniProt P11387); assay: Inhibition of human topoisomerase I at 100 uM by spectrophotometric analysis
T1 sequence (whole entry): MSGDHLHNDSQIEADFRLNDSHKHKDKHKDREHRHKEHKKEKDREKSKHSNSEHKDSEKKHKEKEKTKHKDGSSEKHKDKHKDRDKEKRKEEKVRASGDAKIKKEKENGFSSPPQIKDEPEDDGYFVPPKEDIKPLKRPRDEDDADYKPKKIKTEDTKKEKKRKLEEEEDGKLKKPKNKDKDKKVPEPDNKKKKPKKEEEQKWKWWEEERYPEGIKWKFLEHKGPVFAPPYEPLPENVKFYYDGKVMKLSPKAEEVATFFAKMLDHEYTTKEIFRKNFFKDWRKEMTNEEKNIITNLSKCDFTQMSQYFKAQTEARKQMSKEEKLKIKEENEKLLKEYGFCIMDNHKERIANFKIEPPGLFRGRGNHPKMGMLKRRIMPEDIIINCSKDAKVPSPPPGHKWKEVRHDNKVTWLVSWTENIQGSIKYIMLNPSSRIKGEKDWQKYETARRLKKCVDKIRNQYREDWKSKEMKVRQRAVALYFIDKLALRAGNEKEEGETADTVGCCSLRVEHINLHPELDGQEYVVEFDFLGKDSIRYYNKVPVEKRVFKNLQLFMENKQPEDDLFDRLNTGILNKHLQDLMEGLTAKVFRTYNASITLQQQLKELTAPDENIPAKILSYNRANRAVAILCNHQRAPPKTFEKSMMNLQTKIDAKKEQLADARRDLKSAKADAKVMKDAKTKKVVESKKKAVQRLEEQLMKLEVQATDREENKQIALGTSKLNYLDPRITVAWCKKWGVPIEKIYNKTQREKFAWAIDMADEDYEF

A2780 [4] = assay: Induction of cell death in human A2780 cells assessed as reduction in total number of cells at 30 uM incubated for 72 hrs by trypan blue staining based analysis; format: functional
Procedure, shortened: (§2)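 Cells dosed at 30 μM for 72 h in RPMI 1640 (A2780, SKOV-3) or DMEM (MCF-7, A549, HCT-116), 10% FBS, 37 °C, 5% CO2. Total and viable cell numbers taken by trypan blue with an automated counter. Viable cells given as % of DMSO; dead cells as a percentage. At least three independent experiments.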

SK-HEP1 [5] = assay: Antiproliferative activity against wild type human SK-HEP1 cells assessed as growth inhibition at 50 uM measured after 48 hrs by CCK-8 method; format: functional, cell-based; procedure, shortened: as §1
A2780 [6] = assay: Antiproliferative activity against human A2780 cells assessed as growth inhibition at 30 uM measured after 72 hrs; format: functional, cell-based; procedure, shortened: as §2
SK-OV-3 [7] = assay: Induction of cell death in human SK-OV-3 cells assessed as reduction in total number of cells at 30 uM incubated for 72 hrs by trypan blue staining based analysis; format: functional; procedure, shortened: as §2
SK-OV-3 [8] = assay: Effect on Bcl-Xl level in human SK-OV-3 cells by Western blot analysis; format: functional, cell-based
Procedure, shortened: (§3)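 SKOV-3 and A2780 given 30 μM compound for 72 h. Protein extracts run on 4–12% bis–tris gels and blotted to nitrocellulose, blocked in 5% milk. Probed for cleaved PARP and Bcl-XL, with β-actin as loading control.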

A2780 [9] = assay: Downregulation of Bcl-Xl level in human A2780 cells by Western blot analysis; format: functional, cell-based; procedure, shortened: as §3
SK-HEP1 [10] = assay: Antiproliferative activity against wild type human SK-HEP1 cells assessed as growth inhibition at 30 uM measured after 48 hrs by CCK-8 method; format: functional, cell-based; procedure, shortened: as §1
SK-OV-3 [11] = assay: Effect on cleaved PARP1 level in human SK-OV-3 cells by Western blot analysis; format: functional, cell-based; procedure, shortened: as §3
A2780 [12] = assay: Antiproliferative activity against human A2780 cells assessed as growth inhibition at 30 uM measured after 48 hrs in presence of cisplatin
A2780 [13] = assay: Induction of cell death in human A2780 cells assessed as increase in percentage of dead cells at 30 uM incubated for 72 hrs by trypan blue staining based analysis; format: functional; procedure, shortened: as §2
[14] = tested on: Cisplatin-resistant A2780; assay: Antiproliferative activity against human Cisplatin-resistant A2780 cells assessed as growth inhibition at 30 uM measured after 48 hrs in presence of cisplatin
A549 = assay: Antiproliferative activity against human A549 cells assessed as growth inhibition at 30 uM measured after 72 hrs; format: functional, cell-based; procedure, shortened: as §2
A2780 [15] = assay: Upregulation of cleaved PARP1 level in human A2780 cells by Western blot analysis; format: functional, cell-based; procedure, shortened: as §3
[16] = tested on: Cisplatin-resistant A2780; assay: Antiproliferative activity against human Cisplatin-resistant A2780 cells assessed as growth inhibition at 30 uM measured after 48 hrs
HCT-116 = assay: Antiproliferative activity against human HCT-116 cells assessed as growth inhibition at 30 uM measured after 72 hrs; format: functional, cell-based; procedure, shortened: as §2
HCCLM3 [17] = assay: Antiproliferative activity against TRBP knockout human HCCLM3 cells assessed as growth inhibition at 30 uM measured after 48 hrs by CCK-8 method; format: functional, cell-based; procedure, shortened: as §1
HeLa = assay: Induction of miR-21-5p biogenesis in human HeLa cells assessed as decrease in renilla luciferase activity at 50 uM measured after 6 hrs by dual-luciferase reporter assay
MCF7 = assay: Antiproliferative activity against human MCF7 cells assessed as growth inhibition at 30 uM measured after 72 hrs; format: functional, cell-based; procedure, shortened: as §2
Homo sapiens = species on record: Homo sapiens; assay: Inhibition of human topoisomerase II at 100 uM by spectrophotometric analysis
SK-HEP1 [18] = assay: Antiproliferative activity against TRBP knockout human SK-HEP1cells assessed as growth inhibition at 30 uM measured after 48 hrs by CCK-8 method; format: functional, cell-based; procedure, shortened: as §1
SK-HEP1 [19] = assay: Antiproliferative activity against TRBP knockout human SK-HEP1 cells assessed as growth inhibition at 50 uM measured after 48 hrs by CCK-8 method; format: functional, cell-based; procedure, shortened: as §1
SKOV-3 (Homo sapiens) = assay: Antiproliferative activity against human SKOV-3 cells assessed as growth inhibition measured after 72 hrs

With CC(C)(C)n1cc(C(=O)O)c(=O)c2cc(N)c(N3CCc4ccccc43)cc21 the GI50 (SK-OV-3 [1]) was > 100 µM.

In the case of O=C(O)c1cn(C2CC2)c2cc(N3CCc4ccccc4C3)c(F)cc2c1=O, the Activity (HCCLM3 [2]) is reported as “Active”, the Activity (HEK-293T) is reported as “Active” and the inhibition [3] is reported as “inactive”. For the same compound, the Activity (A2780 [4]) was “Active”, the Activity (SK-HEP1 [5]) was “Active” and the Activity (A2780 [6]) was “Active”. The Activity (SK-OV-3 [7]) was “Active”, the Activity (SK-OV-3 [8]) was “inactive” and the Activity (A2780 [9]) was “Active”. The Activity (SK-HEP1 [10]) was “inactive”, the Activity (SK-OV-3 [11]) was “inactive” and the Activity (A2780 [12]) was “Active”. For the same compound, the Activity (A2780 [13]) was “Active”, the Activity [14] was “Active” and the Activity (A549) was “Active”. The Activity (A2780 [15]) was “Active”, the Activity [16] was “Active” and the Activity (HCT-116) was “Active”. For the same compound, the Activity (HCCLM3 [17]) was “inactive”, the Activity (HeLa) was “Active” and the Activity (MCF7) was “Active”. The inhibition (Homo sapiens) was “inactive”, the Activity (SK-HEP1 [18]) was “inactive” and the Activity (SK-HEP1 [19]) was “inactive”.

With Cc1c(N2CCC3CCCCC3C2)c(N)cc2c(=O)c(C(=O)O)cn(C3CC3)c12 (stereo not drawn) the GI50 (SK-OV-3 [1]) was > 100 µM.

In the case of Cc1c(N2CCOCC2)c(N)cc2c(=O)c(C(=O)O)cn(C3CC3)c12, the GI50 (SK-OV-3 [1]) is reported as > 100 µM.

With Cc1c(N2CCCCC2)c(N)cc2c(=O)c(C(=O)O)cn(C3CC3)c12 the GI50 (SK-OV-3 [1]) was > 100 µM.

For Cc1c(NCCN2CCCCC2)c(N)cc2c(=O)c(C(=O)O)cn(C3CC3)c12, the GI50 at 72 h (SKOV-3 (Homo sapiens)) was ≥ 25 µM.

In the case of Cc1c(N2Cc3ccccc3C2)c(N)cc2c(=O)c(C(=O)O)cn(C3CC3)c12, the GI50 at 72 h (SKOV-3 (Homo sapiens)) is reported as ≥ 25 µM.

For Cc1c(N2CC(C)OC(C)C2)c(N)cc2c(=O)c(C(=O)O)cn(C3CC3)c12 (stereo not drawn), the GI50 (SK-OV-3 [1]) was 100 µM.

With Nc1cc2c(=O)c(C(=O)O)cn(C3CC3)c2cc1N1CCc2ncncc2C1 the GI50 at 72 h (SKOV-3 (Homo sapiens)) was ≥ 25 µM.

With Cc1c(N2CCC(O)CC2)c(N)cc2c(=O)c(C(=O)O)cn(C3CC3)c12 the GI50 (SK-OV-3 [1]) was > 100 µM.
